Data on 23 compounds can be found in ChEMBL document CHEMBL1153706, “Synthesis of 9-anilinoacridine triazines as new class of hybrid antimalarial agents” (Bioorg Med Chem Lett, 2009).

One data set deals with Plasmodium falciparum. Briefly: Antimalarial activity against chloroquine-sensitive Plasmodium falciparum 3D7 after 72 hrs. Type of data set: functional, organism-based. Conditions: 3D7, 72 h. The procedure, abridged: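 P. falciparum 3D7 cultured with 0.5% parasitaemia in a 2.5% cell suspension. Compounds are made up as 5 mg/ml DMSO stocks. Twofold serial dilutions (seven concentrations) start at 500 ng/ml, or 25 ng/ml for chloroquine, in duplicate wells. Incubated 72 h, then lysis buffer with SYBR Green I, 1 h at room temperature, fluorescence read. IC50 from non-linear regression dose–response curves.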

The nature of data set [1]: Selectivity index, ratio of IC50 for african green monkey (Cercopithecus aethiops) Vero cells to IC50 for chloroquine-sensitive Plasmodium falciparum 3D7. To be noted: read-out: Ratio IC50. Format: toxicity, cell-based. An outline of the steps:
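Ratio of the Vero IC50 to the 3D7 IC50. Vero monkey kidney […] cells at 1 × 10⁴ cells/well exposed to varying compound concentrations for 72 h, MTT read-out, IC50 from non-linear regression. The 3D7 IC50 comes from a 72 h SYBR Green I fluorescence assay using twofold serial dilutions from 500 ng/ml.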

The test system of the next data set is Plasmodium yoelii. Briefly: Antimalarial activity against chloroquine-resistant Plasmodium yoelii N67 infected in Swiss mice (Mus musculus) assessed as suppression of parasitaemia at 100 mg/kg, peroral for 4 days. Type of data set: functional. Conditions: N67, 96 h, route oral. An outline of the steps: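 Swiss mice (22 2 g), groups of five, inoculated with 1 × 10⁶ parasitized RBC on day 0; dosed once daily days 0–3, orally, 0.1 ml aqueous suspension with a few drops of Tween 80. Parasitaemia read from thin blood smears between days 4 and 6; group mean used for percent suppression versus untreated controls; CQ-treated mice as reference.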

Molecules are shown by their SMILES.

In the data set with Plasmodium falciparum, `COc1ccc2nc3cc(Cl)ccc3c(Nc3ccc(Nc4nc(NCCN(C)C)nc(Nc5ccc(F)cc5)n4)cc3)c2c1` came in with an IC50 of 40.1 nM. Also, in data set [1], the selectivity ratio was 28.1.
For `COc1ccc2nc3cc(Cl)ccc3c(Nc3ccc(Nc4nc(N)nc(Nc5ccccc5)n4)cc3)c2c1`, in that order: 68.4 nM and 448.
The like results for `CCN1CCN(c2nc(Nc3ccccc3)nc(Nc3ccc(Nc4c5ccc(Cl)cc5nc5ccc(OC)cc45)cc3)n2)CC1` were, in that order, 19.2 nM and 164.
With `COc1ccc2nc3cc(Cl)ccc3c(Nc3ccc(Nc4nc(NCCO)nc(Nc5ccccc5)n4)cc3)c2c1`, in the data set on Plasmodium falciparum, it took 9.46 nM to reach half-maximal inhibition (IC50). Also, the inhibition in vivo at 100 mg/kg in the data set on Plasmodium yoelii is 58.5%. In addition, the selectivity ratio in data set [1] stood at 755.
Compound `COc1ccc2nc3cc(Cl)ccc3c(Nc3ccc(Nc4nc(NCCCN5CCOCC5)nc(Nc5ccc(F)cc5)n4)cc3)c2c1` returned an IC50 with Plasmodium falciparum of 45.1 nM. Moreover, in data set [1], the selectivity ratio was 1560.
As to `COc1ccc2nc3cc(Cl)ccc3c(Nc3ccc(Nc4nc(NCCN5CCOCC5)nc(Nc5ccccc5)n4)cc3)c2c1`, 6.97 nM corresponded to half-maximal inhibition in the data set with Plasmodium falciparum (IC50). Also, in the data set on Plasmodium yoelii, the inhibition in vivo at 100 mg/kg amounted to 96.6%. In addition, the selectivity ratio in data set [1] came to 2900.
In the data set on Plasmodium falciparum, `CCN(CC)CCNc1nc(Nc2ccc(F)cc2)nc(Nc2ccc(Nc3c4ccc(Cl)cc4nc4ccc(OC)cc34)cc2)n1` displayed an IC50 of 27.9 nM. Besides, the inhibition in vivo at 100 mg/kg in the data set with Plasmodium yoelii was determined as 95.4%. Moreover, in data set [1], the selectivity ratio amounted to 155.
For `COc1ccc2nc3cc(Cl)ccc3c(Nc3ccc(Nc4nc(NCCCO)nc(Nc5ccccc5)n4)cc3)c2c1`, in the data set with Plasmodium falciparum, the 50% inhibitory concentration (IC50) was determined as 365 nM. Moreover, the selectivity ratio in data set [1] came to 17.4.
The like results for `COc1ccc2nc3cc(Cl)ccc3c(Nc3ccc(Nc4nc(NCCCN5CCOCC5)nc(Nc5ccccc5)n4)cc3)c2c1` were, in that order, 15.1 nM and 61.4.
For `COc1ccc2nc3cc(Cl)ccc3c(Nc3ccc(Nc4nc(NN)nc(Nc5ccccc5)n4)cc3)c2c1`, in that order: 4.27 nM and 31.4.
On to `CCN(CC)CCCC(C)Nc1ccnc2cc(Cl)ccc12` (stereo unspecified) [CHLOROQUINE], for which the inhibition in vivo at 100 mg/kg in the data set with Plasmodium yoelii came to 99.9%.
`CCN1CCN(c2nc(Nc3ccc(F)cc3)nc(Nc3ccc(Nc4c5ccc(Cl)cc5nc5ccc(OC)cc45)cc3)n2)CC1` yielded an IC50 in the data set with Plasmodium falciparum of 65.6 nM. The selectivity ratio in data set [1] amounted to 193.
On to `COc1ccc2nc3cc(Cl)ccc3c(Nc3ccc(Nc4nc(NCCN5CCOCC5)nc(Nc5ccc(F)cc5)n4)cc3)c2c1`, for which the concentration for half-maximal inhibition (IC50) in the data set on Plasmodium falciparum was determined as 20.1 nM. In addition, in the data set with Plasmodium yoelii, the inhibition in vivo at 100 mg/kg turned out to be 98.7%. The selectivity ratio in data set [1] was 3090.
Compound `COc1ccc2nc3cc(Cl)ccc3c(Nc3ccc(Nc4nc(N)nc(Nc5ccc(F)cc5)n4)cc3)c2c1` returned an IC50 in the data set on Plasmodium falciparum of 119 nM. Also, the selectivity ratio in data set [1] amounted to 37.1.
`CCN(CC)CCNc1nc(Nc2ccccc2)nc(Nc2ccc(Nc3c4ccc(Cl)cc4nc4ccc(OC)cc34)cc2)n1` displayed a half-inhibitory concentration (IC50) in the data set with Plasmodium falciparum of 21.8 nM. Besides, the selectivity ratio in data set [1] came out at 137.
For `CCCCNc1nc(Nc2ccccc2)nc(Nc2ccc(Nc3c4ccc(Cl)cc4nc4ccc(OC)cc34)cc2)n1`, in that order: 289 nM and 138.
The like results for `COc1ccc2nc3cc(Cl)ccc3c(Nc3ccc(Nc4nc(Nc5ccccc5)nc(N5CCN(C)CC5)n4)cc3)c2c1` were, in that order, 22.1 nM and 146.
`COc1ccc2nc3cc(Cl)ccc3c(Nc3ccc(Nc4nc(NCCCN(C)C)nc(Nc5ccccc5)n4)cc3)c2c1` came in with an IC50 with Plasmodium falciparum of 4.21 nM. In the data set with Plasmodium yoelii, the inhibition in vivo at 100 mg/kg stood at 95.7%. In addition, the selectivity ratio in data set [1] is 295.
In turn, `CNc1nc(Nc2ccc(F)cc2)nc(Nc2ccc(Nc3c4ccc(Cl)cc4nc4ccc(OC)cc34)cc2)n1` had an IC50 in the data set on Plasmodium falciparum of 116 nM. The selectivity ratio in data set [1] came to 336.
For `COc1ccc2nc3cc(Cl)ccc3c(Nc3ccc(Nc4nc(Nc5ccc(F)cc5)nc(N5CCN(C)CC5)n4)cc3)c2c1`, in that order: 49.4 nM and 210.
In the data set on Plasmodium falciparum, `COc1ccc2nc3cc(Cl)ccc3c(Nc3ccc(Nc4nc(NCCN(C)C)nc(Nc5ccccc5)n4)cc3)c2c1` displayed an IC50 of 7.95 nM. Besides, the inhibition in vivo at 100 mg/kg with Plasmodium yoelii was 49%. Also, the selectivity ratio in data set [1] was 160.
`COc1ccc2nc3cc(Cl)ccc3c(Nc3ccc(Nc4nc(NCCCN(C)C)nc(Nc5ccc(F)cc5)n4)cc3)c2c1` returned an IC50 in the data set on Plasmodium falciparum of 35.2 nM. The selectivity ratio in data set [1] stood at 99.8.
For `COc1ccc2nc3cc(Cl)ccc3c(Nc3ccc(Nc4nc(Nc5ccccc5)nc(NC5CCCC5)n4)cc3)c2c1`, in that order: 17.5 nM and 5010.
